Common to all, as to type: functional, Homo sapiens
One assay has as its system Faza 967 cell clone 2/T1. The assay can be described thus: The compound was tested in vitro for antiproliferative activity against Faza 967 clone2/T1 tumor cell lines. On the set-up: concentration or dose not given beside the values.
Assay [1] concerns A-431. The assay can be described thus: (§1) The compound was tested in vitro for antiproliferative activity against A431 tumor cell lines. Also noted: concentration or dose not given beside the values. The procedure, abridged: (§2)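 Human tumor cell lines were exposed to the conjugates for 24 h at 50 µg/mL. Surviving cells converted the tetrazolium salt MTT to formazan, and OD was read at 570 nm. Values are percent inhibition relative to untreated cells (0%), given as the mean ± SD of at least three parallels. The methods also list 20, 50 and 100 µg/mL and 24 or 48 h exposures.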

The test system of a further assay is Faza 967 clone 2. Nature of the assay: The compound was tested in vitro for antiproliferative activity against Faza 967 clone2 tumor cell lines. Also noted: concentration or dose not given beside the values.
Another assay has as its system HT-29. Nature of the assay: The compound was tested in vitro for antiproliferative activity against HT-29 tumor cell lines. Also noted: concentration or dose not given beside the values. The procedure, abridged:
as §2

Another assay relates to A2058. The assay can be described thus: The compound was tested in vitro for antiproliferative activity against A2058 tumor cell lines. On the set-up: concentration or dose not given beside the values. The procedure, abridged: as §2
The test system of the next assay is PC-3. Nature of the assay: The compound was tested in vitro for antiproliferative activity against PC3 tumor cell lines. The method in brief: as §2
The test system of the next assay is SW-620. Nature of the assay: The compound was tested in vitro for antiproliferative activity against […] tumor cell lines. The method in brief: as §2
For assay [2], the system named is A-431. Described as §1. The procedure, abridged: as §2

Drawing on ChEMBL document CHEMBL1132408, “Novel lipoamino acid- and liposaccharide-based system for peptide delivery: application for oral administration of tumor-selective somatostatin analogues” (J Med Chem, 1999), this text covers Inhibition for 14 molecules.

By Inhibition is commonly meant the relative decrease from the control value, in per cent. For the molecule `CCCCCCCCC(NC(=O)[C@@H](NC(=O)[C@H](CSCNC(C)=O)NC(=O)[C@H](CCCCN)NC(=O)[C@@H](Cc1c[nH]c2ccccc12)NC(=O)[C@@H](NC(=O)[C@H](CSCNC(C)=O)NC(=O)[C@H](N)Cc1ccccc1)c1ccc(O)cc1)[C@@H](C)O)C(=O)NCC(=O)O` (some centres not stated), the Inhibition in the assay with Faza 967 cell clone 2/T1 is reported as 90%; in the assay on A-431 [1], 76%; in the assay with Faza 967 clone 2 it was 92%; in the assay with HT-29, 93%; in the assay on A2058 it was 97%.
For the molecule `CCCCCCCCC(N)C(=O)N[C@H](Cc1ccccc1)C(=O)N[C@H]1CSSC[C@@H](C(=O)N[C@H](C(N)=O)[C@@H](C)O)NC(=O)[C@H](CCCCN)NC(=O)[C@@H](Cc2c[nH]c3ccccc23)NC(=O)[C@H](c2ccc(O)cc2)NC1=O` (some centres not stated), the figures for the Inhibition in the assay on PC-3 and in the assay on SW-620 were 42% and 95%, respectively.
Take `CCCCCCCCCCCCCCCCC(N)C(=O)N[C@H](Cc1ccccc1)C(=O)N[C@@H](CSCNC(C)=O)C(=O)N[C@H](C(=O)N[C@H](Cc1c[nH]c2ccccc12)C(=O)N[C@@H](CCCCN)C(=O)N[C@@H](CSCNC(C)=O)C(=O)N[C@H](C(N)=O)[C@@H](C)O)c1ccc(O)cc1` (some centres not stated): the Inhibition is 88% with Faza 967 cell clone 2/T1; 83% with A-431 [1]; 93% with Faza 967 clone 2; 20% in the assay on HT-29; 60% with A2058.
As to `CCCCCCCCCCC(N)C(=O)N[C@H](Cc1ccccc1)C(=O)N[C@H]1CSSC[C@@H](C(=O)N[C@H](C(N)=O)[C@@H](C)O)NC(=O)[C@H](CCCCN)NC(=O)[C@@H](Cc2c[nH]c3ccccc23)NC(=O)[C@H](c2ccc(O)cc2)NC1=O` (some centres not stated), the results for the Inhibition in the assay with PC-3 and with SW-620 were 5% and 65%, respectively.
In the case of `CCCCCCCCCCC(N)C(=O)NCC(=O)NCC(=O)N[C@H](Cc1ccccc1)C(=O)N[C@H]1CSSC[C@@H](C(=O)N[C@H](C(N)=O)[C@@H](C)O)NC(=O)[C@H](CCCCN)NC(=O)[C@@H](Cc2c[nH]c3ccccc23)NC(=O)[C@H](c2ccc(O)cc2)NC1=O` (some centres not stated), the Inhibition was found to be 43% in the assay with Faza 967 cell clone 2/T1; 48% in the assay on A-431 [1]; 33% with Faza 967 clone 2; 50% in the assay on HT-29; 35% with A2058.
With `CC(=O)NCSC[C@H](NC(=O)[C@H](N)Cc1ccccc1)C(=O)N[C@H](C(=O)N[C@H](Cc1c[nH]c2ccccc12)C(=O)N[C@@H](CCCCN)C(=O)N[C@@H](CSCNC(C)=O)C(=O)N[C@H](C(N)=O)[C@@H](C)O)c1ccc(O)cc1`, the Inhibition is 0% with Faza 967 cell clone 2/T1; 34% in the assay on A-431 [1]; 10% in the assay on Faza 967 clone 2; 80% in the assay with HT-29; 30% with A2058.
`CCCCCCCCCCCCC(NC(=O)CCC(=O)NC1OC(O)C(O)C(O)C1O)C(=O)N[C@H](Cc1ccccc1)C(=O)N[C@H]1CSSC[C@@H](C(=O)N[C@H](C(N)=O)[C@@H](C)O)NC(=O)[C@H](CCCCN)NC(=O)[C@@H](Cc2c[nH]c3ccccc23)NC(=O)[C@H](c2ccc(O)cc2)NC1=O` (some centres not stated): the Inhibition in the assay on PC-3 was found to be 55%; in the assay on HT-29, 30%; with A2058 it was 100%.
In the case of `CCCCCCCCCCCCC(N[C@H](Cc1ccccc1)C(=O)N[C@@H](CSCNC(C)=O)C(=O)N[C@H](C(=O)N[C@H](Cc1c[nH]c2ccccc12)C(=O)N[C@@H](CCCCN)C(=O)N[C@@H](CSCNC(C)=O)C(=O)N[C@H](C(N)=O)[C@@H](C)O)c1ccc(O)cc1)C(=O)NC1OC(O)C(O)C(O)C1O` (some centres not stated), the Inhibition in the assay with Faza 967 cell clone 2/T1 came out at 50%; in the assay with A-431 [1] it was 32%; with Faza 967 clone 2, 61%; in the assay on HT-29, 39%; in the assay on A2058 it was 62%.
`CCCCCCCCC(N)C(=O)NC(CCCCCCCC)C(=O)N[C@H](Cc1ccccc1)C(=O)N[C@@H](CSCNC(C)=O)C(=O)N[C@H](C(=O)N[C@H](Cc1c[nH]c2ccccc12)C(=O)N[C@@H](CCCCN)C(=O)N[C@@H](CSCNC(C)=O)C(=O)N[C@H](C(N)=O)[C@@H](C)O)c1ccc(O)cc1` (some centres not stated): the Inhibition with Faza 967 cell clone 2/T1 stood at 95%; in the assay on Faza 967 clone 2 it was 96%; in the assay with HT-29, 60%; with A2058 it was 68%.
The like results for `CCCCCCCCCCCCCCCCCCC(N)C(=O)N[C@H](Cc1ccccc1)C(=O)N[C@@H](CSCNC(C)=O)C(=O)N[C@H](C(=O)N[C@H](Cc1c[nH]c2ccccc12)C(=O)N[C@@H](CCCCN)C(=O)N[C@@H](CSCNC(C)=O)C(=O)N[C@H](C(N)=O)[C@@H](C)O)c1ccc(O)cc1` (some centres not stated) were, in that order, 87%, 71%, 50% and 34%.
Regarding `CCCCCCCCCCCCC(N)C(=O)N[C@H](Cc1ccccc1)C(=O)N[C@@H](CSCNC(C)=O)C(=O)N[C@H](C(=O)N[C@H](Cc1c[nH]c2ccccc12)C(=O)N[C@@H](CCCCN)C(=O)N[C@@H](CSCNC(C)=O)C(=O)N[C@H](C(=O)NC1OC(C(N)=O)C(O)C(O)C1O)[C@@H](C)O)c1ccc(O)cc1` (some centres not stated), the Inhibition in the assay with Faza 967 cell clone 2/T1 is on record as 17%; in the assay with A-431 [1] it was 10%; with Faza 967 clone 2, 23%; with HT-29, 18%; with A2058, 2%.
The like results for `CCCCCCCCCCC(N)C(=O)N[C@H](Cc1ccccc1)C(=O)N[C@@H](CSCNC(C)=O)C(=O)N[C@H](C(=O)N[C@H](Cc1c[nH]c2ccccc12)C(=O)N[C@@H](CCCCN)C(=O)N[C@@H](CSCNC(C)=O)C(=O)N[C@H](C(=O)NC1OC(C(N)=O)C(O)C(O)C1O)[C@@H](C)O)c1ccc(O)cc1` (some centres not stated) were, in that order, 29%, 50%, 19%, 36% and 80%.
As to `CC(=O)NCSC[C@H](NC(=O)[C@H](N)Cc1ccccc1)C(=O)N[C@H](C(=O)N[C@H](Cc1c[nH]c2ccccc12)C(=O)N[C@@H](CCCCN)C(=O)N[C@@H](CSCNC(C)=O)C(=O)N[C@H](C(=O)NC1OC(C(N)=O)C(O)C(O)C1O)[C@@H](C)O)c1ccc(O)cc1` (some centres not stated), the Inhibition in the assay with Faza 967 cell clone 2/T1 is on record as 90%; with A-431 [1], 90%; in the assay with Faza 967 clone 2, 93%; in the assay with HT-29, 85%; in the assay with A2058 it was 88%.
Regarding `C[C@@H](O)[C@H](NC(=O)C1CSSCC(NC(=O)[C@H](N)Cc2ccccc2)C(=O)N[C@@H](c2ccc(O)cc2)C(=O)NC(Cc2c[nH]c3ccccc23)C(=O)N[C@@H](CCCCN)C(=O)N1)C(N)=O` (single isomer, unassigned), the Inhibition in the assay on Faza 967 cell clone 2/T1 is 100%; in the assay on PC-3, 90%; in the assay with A-431 [2], 100%; with Faza 967 clone 2 it was 100%; in the assay with SW-620 it was 90%; in the assay with HT-29, 76%. Further, the Inhibition in the assay with A2058 stood at 96%.
